# According to ChEMBL document CHEMBL1143182, “Design and synthesis of DPP-IV inhibitors lacking the electrophilic nitrile group” (Bioorg Med Chem, 2008):
# Active and inactive are the calls of the source. No cut-off for these calls is given here.
# How the values were obtained:
# Rattus norvegicus [1] = experiment: Inhibition of DPP4 in Sprague-Dawley rat plasma at 3 mg/kg, po after 9 hrs; format: functional
# Dipeptidyl peptidase 4 = Dipeptidyl peptidase 4 (Rattus norvegicus, UniProt P14740); experiment: Inhibition of DPP4 in rat plasma by fluorescence assay; format: cell-free
# Sequence of Dipeptidyl peptidase 4 (P14740 whole entry): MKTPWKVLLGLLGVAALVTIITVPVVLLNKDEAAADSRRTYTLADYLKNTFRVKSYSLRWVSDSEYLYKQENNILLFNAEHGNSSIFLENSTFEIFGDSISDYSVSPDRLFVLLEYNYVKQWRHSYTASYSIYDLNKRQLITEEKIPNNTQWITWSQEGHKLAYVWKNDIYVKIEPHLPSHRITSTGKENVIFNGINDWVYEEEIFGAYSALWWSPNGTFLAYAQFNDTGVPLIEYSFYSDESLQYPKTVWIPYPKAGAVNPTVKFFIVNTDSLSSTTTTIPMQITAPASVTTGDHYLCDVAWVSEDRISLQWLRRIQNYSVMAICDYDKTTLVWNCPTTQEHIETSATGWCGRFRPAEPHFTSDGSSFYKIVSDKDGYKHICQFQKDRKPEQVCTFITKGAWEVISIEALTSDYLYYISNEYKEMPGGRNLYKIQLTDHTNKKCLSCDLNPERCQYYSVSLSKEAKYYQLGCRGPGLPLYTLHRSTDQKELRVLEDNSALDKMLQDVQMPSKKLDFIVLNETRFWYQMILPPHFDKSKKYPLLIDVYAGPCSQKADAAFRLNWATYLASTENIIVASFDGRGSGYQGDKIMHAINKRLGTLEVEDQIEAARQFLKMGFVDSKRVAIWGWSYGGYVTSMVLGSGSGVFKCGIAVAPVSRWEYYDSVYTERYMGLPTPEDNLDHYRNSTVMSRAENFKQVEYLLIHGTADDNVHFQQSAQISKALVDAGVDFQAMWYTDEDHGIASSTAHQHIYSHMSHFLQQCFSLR
# Rattus norvegicus [2] = experiment: Inhibition of DPP4 in Sprague-Dawley rat plasma at 3 mg/kg, po after 30 mins; format: functional; conditions: 0.5 h
# Rattus norvegicus [3] = species on record: Rattus norvegicus; experiment: Reduction in plasma glucose level in Sprague-Dawley rat by oral glucose tolerance test; format: functional, organism-based
# Summary of the method: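 Male SD rats (400–460 g) fasted at least 20 h, dosed orally with 0.1, 0.3 or 1 mg/kg in 0.5% methyl cellulose (vehicle control) at −30 min. Oral glucose 1 g/kg at 0 min. Tail-vein blood at −5, 5, 10, 15, 30, 60, 120 min; plasma glucose by glucose oxidase peroxidase dye method.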
Compound,inhibition in vivo at 3 mg/kg (Rattus norvegicus [1]) [%],IC50 (Dipeptidyl peptidase 4) [nM],inhibition in vivo at 3 mg/kg (Rattus norvegicus [2]) [%],Activity (Rattus norvegicus [3])
COCc1nsc(N2CCN(C(=O)[C@@H]3CN[C@H](C(=O)N4CCCC4)C3)CC2)n1,41,49,52,
Cc1cnc(N2CCN(C(=O)[C@@H]3CN[C@H](C(=O)N4CCCC4)C3)CC2)s1,,320,,
Cc1nsc(C2CCN(C(=O)[C@@H]3CN[C@H](C(=O)N4CCCC4)C3)CC2)n1,,450,,
Cc1nsc(N2CCN(C(=O)[C@@H]3CN[C@H](C(=O)N4CCCC4)C3)CC2)n1,53,58,84,
Cc1nc(N2CCN(C(=O)[C@@H]3CN[C@H](C(=O)N4CCCC4)C3)CC2)sc1C,,510,,
CC(C)c1nsc(N2CCN(C(=O)[C@@H]3CN[C@H](C(=O)N4CCCC4)C3)CC2)n1,43,190,85,
O=C([C@@H]1CN[C@H](C(=O)N2CCCC2)C1)N1CCN(c2nc(-c3ccccc3)ns2)CC1,11,150,64,
Cc1nsc(N2CCN(C(=O)[C@H]3C[C@@H](C(=O)N4CCSC4)N[C@H]3C)CC2)n1,72,60,95,Active
Cc1nsc(N2CCCN(C(=O)[C@@H]3CN[C@H](C(=O)N4CCCC4)C3)CC2)n1,,760,,
Cc1nsc(N2CCN(C(=O)[C@H]3C[C@@H](C(=O)N4CCCC4)N[C@H]3C)CC2)n1,74,69,89,
O=C([C@@H]1CN[C@H](C(=O)N2CCCC2)C1)N1CCN(c2ncns2)CC1,56,45,85,
Cc1cc(N2CCN(C(=O)[C@@H]3CN[C@H](C(=O)N4CCCC4)C3)CC2)sn1,,240,,
Cc1nsc(N2CCN(C(=O)[C@@H]3CN[C@H](C(=O)N4CCSC4)C3)CC2)n1,75,76,91,
Cc1ncc(N2CCN(C(=O)[C@@H]3CN[C@H](C(=O)N4CCCC4)C3)CC2)s1,,340,,
O=C([C@@H]1CN[C@H](C(=O)N2CCCC2)C1)N1CCN(c2nc(C(F)(F)F)ns2)CC1,54,140,91,
Cc1nc(N2CCN(C(=O)[C@@H]3CN[C@H](C(=O)N4CCCC4)C3)CC2)no1,,960,,
CCCc1nsc(N2CCN(C(=O)[C@@H]3CN[C@H](C(=O)N4CCCC4)C3)CC2)n1,48,110,81,
CCc1nsc(N2CCN(C(=O)[C@@H]3CN[C@H](C(=O)N4CCCC4)C3)CC2)n1,47,120,80,
